Tested on: not listed separately
Test: Cytotoxicity against human Bel7404 cells after 72 hrs by MTT assay
Assay type: functional, cell-based
Settings: BEL-7404, 72 h
Outline: (§1)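 Cells grown in MEM with 10% fetal calf serum, penicillin and streptomycin at 37 °C, 5% CO2. Exponentially growing cells seeded in quadruplicate at 5 × 10³ per well and left 24 h before compounds (DMSO stocks) were added. After 72 h exposure, MTT added for 4 h at 37 °C, formazan dissolved in DMSO, read at 570 nm. IC50 read graphically from dose–response curves.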

**Q.** With CCOc1ccc(COc2c(OC)cc(/C=C/C(=O)NCCN3CCOCC3)cc2OC)cc1 as the molecule, how does the IC50 read?
**A.** > 200 µM

**Q.** With COCOc1ccc(/C=C/C(=O)NCCN2CCOCC2)cc1OCOC as the molecule, how does the IC50 read?
**A.** > 200 µM

**Q.** Which IC50 does the source give for O=C(/C=C/C(=O)N1CCN(Cc2ccc(Cl)c(Cl)c2)CC1)c1ccccc1 here?
**A.** 67.1 µM

Tested on: A549
Test: Cytotoxicity against human A549 cells after 72 hrs by MTT assay
Assay type: functional, cell-based
Settings: A549, 72 h
Outline: as §1

**Q.** Which IC50 does the source give for CCOc1ccc(COc2c(OC)cc(/C=C/C(=O)NCCN3CCOCC3)cc2OC)cc1 here?
**A.** > 200 µM

**Q.** For COCOc1ccc(/C=C/C(=O)NCCN2CCOCC2)cc1OCOC, which IC50 is on record?
**A.** > 200 µM

**Q.** For O=C(/C=C/C(=O)N1CCN(Cc2ccc(Cl)c(Cl)c2)CC1)c1ccccc1, which IC50 is on record?
**A.** 139 µM

Tested on: not listed separately
Test: Cytotoxicity against human LS 174T cells after 72 hrs by MTT assay
Assay type: functional, cell-based
Settings: LS174T
Outline: as §1

**Q.** For CCOc1ccc(COc2c(OC)cc(/C=C/C(=O)NCCN3CCOCC3)cc2OC)cc1, which IC50 is on record?
**A.** > 200 µM

**Q.** With COCOc1ccc(/C=C/C(=O)NCCN2CCOCC2)cc1OCOC as the molecule, how does the IC50 read?
**A.** > 200 µM

**Q.** With O=C(/C=C/C(=O)N1CCN(Cc2ccc(Cl)c(Cl)c2)CC1)c1ccccc1 as the molecule, how does the IC50 read?
**A.** 67.2 µM

Tested on: HeLa
Test: Cytotoxicity against human HeLa cells after 72 hrs by MTT assay
Assay type: functional, cell-based
Settings: not given
Outline: as §1

**Q.** For CCOc1ccc(COc2c(OC)cc(/C=C/C(=O)NCCN3CCOCC3)cc2OC)cc1, which IC50 is on record?
**A.** > 200 µM

**Q.** For COCOc1ccc(/C=C/C(=O)NCCN2CCOCC2)cc1OCOC, which IC50 is on record?
**A.** > 200 µM

**Q.** For O=C(/C=C/C(=O)N1CCN(Cc2ccc(Cl)c(Cl)c2)CC1)c1ccccc1, which IC50 is on record?
**A.** 84.8 µM

Tested on: PC-3
Test: Cytotoxicity against human PC3 cells after 72 hrs by MTT assay
Assay type: functional, cell-based
Settings: PC-3, 72 h
Outline: as §1

**Q.** Which IC50 does the source give for CCOc1ccc(COc2c(OC)cc(/C=C/C(=O)NCCN3CCOCC3)cc2OC)cc1 here?
**A.** > 200 µM

**Q.** Which IC50 does the source give for COCOc1ccc(/C=C/C(=O)NCCN2CCOCC2)cc1OCOC here?
**A.** > 200 µM

**Q.** Which IC50 does the source give for O=C(/C=C/C(=O)N1CCN(Cc2ccc(Cl)c(Cl)c2)CC1)c1ccccc1 here?
**A.** > 200 µM

Tested on: BGC-823
Test: Cytotoxicity against human BGC823 cells after 72 hrs by MTT assay
Assay type: functional, cell-based
Settings: BGC-823, 72 h
Outline: as §1

**Q.** For CCOc1ccc(COc2c(OC)cc(/C=C/C(=O)NCCN3CCOCC3)cc2OC)cc1, which IC50 is on record?
**A.** > 200 µM

**Q.** With COCOc1ccc(/C=C/C(=O)NCCN2CCOCC2)cc1OCOC as the molecule, how does the IC50 read?
**A.** > 200 µM

**Q.** For O=C(/C=C/C(=O)N1CCN(Cc2ccc(Cl)c(Cl)c2)CC1)c1ccccc1, which IC50 is on record?
**A.** 78.8 µM

Tested on: KB
Test: Cytotoxicity against human KB cells after 72 hrs by MTT assay
Assay type: functional, cell-based
Settings: not given
Outline: as §1

**Q.** With CCOc1ccc(COc2c(OC)cc(/C=C/C(=O)NCCN3CCOCC3)cc2OC)cc1 as the molecule, how does the IC50 read?
**A.** > 200 µM

**Q.** With COCOc1ccc(/C=C/C(=O)NCCN2CCOCC2)cc1OCOC as the molecule, how does the IC50 read?
**A.** > 200 µM

**Q.** For O=C(/C=C/C(=O)N1CCN(Cc2ccc(Cl)c(Cl)c2)CC1)c1ccccc1, which IC50 is on record?
**A.** 103 µM

Tested on: not listed separately
Test: Cytotoxicity against human HO8910 cells after 72 hrs by MTT assay
Assay type: functional, cell-based
Settings: HO-8910, 72 h
Outline: as §1

**Q.** For CCOc1ccc(COc2c(OC)cc(/C=C/C(=O)NCCN3CCOCC3)cc2OC)cc1, which IC50 is on record?
**A.** > 200 µM

**Q.** With COCOc1ccc(/C=C/C(=O)NCCN2CCOCC2)cc1OCOC as the molecule, how does the IC50 read?
**A.** > 200 µM

**Q.** For O=C(/C=C/C(=O)N1CCN(Cc2ccc(Cl)c(Cl)c2)CC1)c1ccccc1, which IC50 is on record?
**A.** > 200 µM

Tested on: not listed separately
Test: Cytotoxicity against human ECA109 cells after 72 hrs by MTT assay
Assay type: functional, cell-based
Settings: ECa-109, 72 h
Outline: as §1

**Q.** For CCOc1ccc(COc2c(OC)cc(/C=C/C(=O)NCCN3CCOCC3)cc2OC)cc1, which IC50 is on record?
**A.** > 200 µM

**Q.** With COCOc1ccc(/C=C/C(=O)NCCN2CCOCC2)cc1OCOC as the molecule, how does the IC50 read?
**A.** > 200 µM

**Q.** With O=C(/C=C/C(=O)N1CCN(Cc2ccc(Cl)c(Cl)c2)CC1)c1ccccc1 as the molecule, how does the IC50 read?
**A.** 103 µM

Tested on: CNE
Test: Cytotoxicity against human CNE cells after 72 hrs by MTT assay
Assay type: functional, cell-based
Settings: not given
Outline: as §1

**Q.** With CCOc1ccc(COc2c(OC)cc(/C=C/C(=O)NCCN3CCOCC3)cc2OC)cc1 as the molecule, how does the IC50 read?
**A.** > 200 µM

**Q.** For COCOc1ccc(/C=C/C(=O)NCCN2CCOCC2)cc1OCOC, which IC50 is on record?
**A.** > 200 µM

**Q.** With O=C(/C=C/C(=O)N1CCN(Cc2ccc(Cl)c(Cl)c2)CC1)c1ccccc1 as the molecule, how does the IC50 read?
**A.** > 200 µM

Tested on: K562
Test: Cytotoxicity against human K562 cells after 72 hrs by MTT assay
Assay type: functional, cell-based
Settings: K562, 72 h
Outline: as §1

**Q.** Which IC50 does the source give for CCOc1ccc(COc2c(OC)cc(/C=C/C(=O)NCCN3CCOCC3)cc2OC)cc1 here?
**A.** > 200 µM

**Q.** With COCOc1ccc(/C=C/C(=O)NCCN2CCOCC2)cc1OCOC as the molecule, how does the IC50 read?
**A.** > 200 µM

**Q.** Which IC50 does the source give for O=C(/C=C/C(=O)N1CCN(Cc2ccc(Cl)c(Cl)c2)CC1)c1ccccc1 here?
**A.** > 200 µM

Tested on: HL-60
Test: Cytotoxicity against human HL60 cells after 72 hrs by MTT assay
Assay type: functional, cell-based
Settings: HL-60, 72 h
Outline: as §1

**Q.** For CCOc1ccc(COc2c(OC)cc(/C=C/C(=O)NCCN3CCOCC3)cc2OC)cc1, which IC50 is on record?
**A.** > 200 µM

**Q.** With COCOc1ccc(/C=C/C(=O)NCCN2CCOCC2)cc1OCOC as the molecule, how does the IC50 read?
**A.** > 200 µM

**Q.** For O=C(/C=C/C(=O)N1CCN(Cc2ccc(Cl)c(Cl)c2)CC1)c1ccccc1, which IC50 is on record?
**A.** 99.4 µM

From ChEMBL document CHEMBL1221279, “Synthesis, biological evaluation, and structure-activity relationship study of novel cytotoxic aza-caffeic acid derivatives” (Bioorg Med Chem, 2010)
